Experimental data from article PMC5237703 (Acta Pharmaceutica Sinica. B, 2016).
Like-named read-outs stand apart in the source and are kept apart here.

Legend:
MCF-7 (breast cancer) = assay: MTT cytotoxicity assay, MCF-7; format: cell-based, human; details: read-out: IC50 Breast MCF-7
Outline: (§1)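 Media: EMEM for MCF-7, McCoy's 5a for SaOS-2, RPMI-1640 for K562, each with NaHCO3, sodium pyruvate, 10% fetal calf serum and 1% penicillin/streptomycin. Culture at 37 °C, humidified 5% CO2. Seeded 5×10^3 cells/well and exposed to graded test compound for 72 h. MTT for 4 h, DMSO solubilisation, A570. IC50 from percent survival; mean ± SD, 2–3 experiments in triplicate.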

[1] = system: breast carcinoma cell line MDA-MB-231; assay: MTT cytotoxicity assay, MDA-MB-231; format: cell-based; details: read-out: IC50 Breast MDAMB-231
Outline: (§2)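 Cells grown as adherent monolayers in DMEM with 10% FBS at 37 °C under humidified 5% CO2. Cells were trypsin-harvested and seeded at 5×10^3 per well, then graded concentrations of test compound were added for 72 h. MTT (4 mg/mL solution) was added for 4 h, formazan dissolved in DMSO and A570 read. IC50 derived from percent survival; mean ± SD, 2–3 experiments in triplicate.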

[2] = system: breast carcinoma cell line MDA-MB-468; assay: MTT cytotoxicity assay, MDA-MB-468; format: cell-based; details: read-out: IC50 Breast MDAMB-468
Outline: as §2

[3] = system: prostatic cancer cell line DU-145; assay: MTT cytotoxicity assay, DU-145; format: cell-based; details: read-out: IC50 Prostate DU-145
Outline: as §2

[4] = system: pancreatic cancer cell line PANC-1; assay: MTT cytotoxicity assay, PANC-1; format: cell-based; details: read-out: IC50 Pancreas PANC-1
Outline: as §2

[5] = system: K562 (myelogenous leukemia); assay: MTT cytotoxicity assay, K562; format: cell-based, human; details: read-out: IC50 Blood K562
Outline: as §1

SaOS-2 (osteosarcoma) = assay: MTT cytotoxicity assay, SaOS-2; format: cell-based, human; details: read-out: IC50 Bone SaoS2
Outline: as §1

[6] = system: colon carcinoma cell line HCT-15; assay: MTT cytotoxicity assay, HCT-15; format: cell-based; details: read-out: IC50 Colon HCT15
Outline: as §2

[7] = system: Lung cancer cell line A549; assay: MTT cytotoxicity assay, A549; format: cell-based
[8] = system: human embryonic kidney cells HEK293; assay: MTT cytotoxicity assay, HEK293; format: cell-based; details: read-out: IC50 Normal HEK293
Outline: as §2

mouse fibroblast KB-31 = assay: MTT cytotoxicity assay, KB-31; format: cell-based; details: KB 3-1, 72 h, read-out: IC50 Mouse fibroblast KB-31
Outline: as §2

COX-1 = target: T1, COX-1 (Ovis aries, UniProt P05979); assay: COX-1 inhibition, chromogenic TMPD oxidation assay; format: biochemical, Ram
T1 sequence (P05979 25-600): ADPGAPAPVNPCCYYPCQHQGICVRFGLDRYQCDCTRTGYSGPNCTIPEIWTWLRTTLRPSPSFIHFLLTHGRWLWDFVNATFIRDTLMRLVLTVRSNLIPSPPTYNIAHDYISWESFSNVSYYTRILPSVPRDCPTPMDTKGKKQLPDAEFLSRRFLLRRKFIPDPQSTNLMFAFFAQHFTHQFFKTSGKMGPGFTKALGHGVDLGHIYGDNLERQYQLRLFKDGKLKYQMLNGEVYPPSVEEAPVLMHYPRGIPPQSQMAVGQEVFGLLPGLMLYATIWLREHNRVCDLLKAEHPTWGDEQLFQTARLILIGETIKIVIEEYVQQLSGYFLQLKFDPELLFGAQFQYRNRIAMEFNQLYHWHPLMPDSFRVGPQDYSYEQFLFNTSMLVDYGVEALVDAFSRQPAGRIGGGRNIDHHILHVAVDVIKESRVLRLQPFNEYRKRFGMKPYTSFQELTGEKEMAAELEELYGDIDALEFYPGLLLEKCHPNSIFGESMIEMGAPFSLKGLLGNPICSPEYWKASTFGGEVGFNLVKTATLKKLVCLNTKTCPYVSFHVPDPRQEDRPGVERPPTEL

Recombinant human COX-2 = target: T2, Recombinant human COX-2 (Homo sapiens, UniProt P35354); assay: biochemical; format: biochemical; details: for IC50: TMPD oxidation at 603 nm; for Selectivity ratio COX-2/COX-1: ratio of IC50 COX-2 to IC50 COX-1
T2 sequence (P35354 18-604): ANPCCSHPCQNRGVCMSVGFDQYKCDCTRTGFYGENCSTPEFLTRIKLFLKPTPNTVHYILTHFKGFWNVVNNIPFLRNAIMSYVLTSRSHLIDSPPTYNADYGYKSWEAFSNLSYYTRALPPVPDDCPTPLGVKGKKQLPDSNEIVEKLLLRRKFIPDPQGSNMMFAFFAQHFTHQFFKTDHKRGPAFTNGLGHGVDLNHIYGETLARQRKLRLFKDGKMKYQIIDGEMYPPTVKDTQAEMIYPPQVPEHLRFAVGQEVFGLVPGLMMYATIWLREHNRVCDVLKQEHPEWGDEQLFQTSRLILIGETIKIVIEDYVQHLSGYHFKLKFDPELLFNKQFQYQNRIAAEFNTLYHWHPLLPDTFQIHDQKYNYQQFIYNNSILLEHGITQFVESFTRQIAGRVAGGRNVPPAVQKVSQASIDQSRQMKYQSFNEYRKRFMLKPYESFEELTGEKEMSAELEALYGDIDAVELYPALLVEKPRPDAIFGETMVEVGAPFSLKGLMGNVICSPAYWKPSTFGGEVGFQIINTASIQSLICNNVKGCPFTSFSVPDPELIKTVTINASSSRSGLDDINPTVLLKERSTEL

[9] = Homo sapiens, A549, read-out: IC50 Lung A549
[10] = IC50 COX-2, recombinant human COX-2
[11] = MTT, 72 h incubation, non-cancerous cell line
[12] = read-out: IC50 COX-1, COX-1 from Ram seminal vesicles, TMPD oxidation at 603 nm
[13] = read-out: IC50 COX-2, recombinant human COX-2

Molecule | IC50 (MCF-7 (breast cancer); Homo sapiens, MCF7, 72 h) [µM] | IC50 ([1]; Homo sapiens, MDA-MB-231, 72 h) [µM] | IC50 ([2]; Homo sapiens, MDA-MB-468, 72 h) [µM] | IC50 ([3]; Homo sapiens, DU-145, 72 h) [µM] | IC50 ([4]; Homo sapiens, PANC-1, 72 h) [µM] | IC50 ([5]; Homo sapiens, K562, 72 h) [µM] | IC50 (SaOS-2 (osteosarcoma); Homo sapiens, SAOS-2, 72 h) [µM] | IC50 ([6]; Homo sapiens, HCT-15, 72 h) [µM] | IC50 [7, 9] [µM] | IC50 ([8]; Homo sapiens, HEK293, 72 h) [µM] | IC50 (mouse fibroblast KB-31) [µM] | IC50 (COX-1) [µM] | IC50 (Recombinant human COX-2; [10]) [µM] | Selectivity ratio COX-2/COX-1 (Recombinant human COX-2) | IC50 (MCF-7 (breast cancer); MTT, 72 h incubation) [µM] | IC50 ([1]; MTT, 72 h incubation) [µM] | IC50 ([2]; MTT, 72 h incubation) [µM] | IC50 ([3]; MTT, 72 h incubation) [µM] | IC50 ([4]; MTT, 72 h incubation) [µM] | IC50 ([5]; MTT, 72 h incubation) [µM] | other results
Oc1cccc(-c2nc3cccnc3n2-c2ccc(F)cc2)c1 [Compound 3a, 3-(3-(4-Fluorophenyl)-3H-imidazo[4,5-b]pyridin-2-yl)phenol] | 61.5 | > 100 | > 100 | > 100 | > 100 | 49 | 64 | > 100 | > 100 | > 100 | > 100 | 10 ± 0.01 | 35.9 ± 2 | 3.59 | – | – | – | – | – | – | –
5-(3-(3,4-Dimethoxyphenyl)-3H-imidazo[4,5-b]pyridin-2-yl)-2-methoxyphenol [Compound 3h] | – | – | – | – | – | – | – | – | – | – | – | – | – | 0.83 | 53 | > 100 | > 100 | > 100 | 57.7 | 54.5 | IC50 (SaOS-2 (osteosarcoma); MTT, 72 h incubation): 59 µM; IC50 ([6]; MTT, 72 h incubation): 66.9 µM; IC50 ([7]; read-out: IC50 Lung A549, MTT): > 100 µM; IC50 [8, 11]: 80 µM; IC50 (COX-1; [12]): 18.5 µM; IC50 (Recombinant human COX-2; [13]): 15.4 ± 3.1 µM
5-(3-(4-Fluorophenyl)-3H-imidazo[4,5-b]pyridin-2-yl)-2-methoxyphenol [Compound 3e] | – | – | – | – | – | – | – | – | – | – | – | – | – | 16.58 | 60 | > 100 | 78.8 | > 100 | > 100 | 53 | IC50 (SaOS-2 (osteosarcoma); MTT, 72 h incubation): 62.5 µM; IC50 ([6]; MTT, 72 h incubation): > 100 µM; IC50 ([7]; read-out: IC50 Lung A549, MTT): > 100 µM; IC50 [8, 11]: > 100 µM; IC50 (COX-1; [12]): 16.8 ± 0.1 µM; IC50 (Recombinant human COX-2; [13]): 279 ± 7.2 µM
4-(3-(4-Fluorophenyl)-3H-imidazo[4,5-b]pyridin-2-yl)-2-methoxyphenol [Compound 3d] | – | – | – | – | – | – | – | – | – | – | – | – | – | 0.60 | 72 | > 100 | > 100 | > 100 | > 100 | 57 | IC50 (SaOS-2 (osteosarcoma); MTT, 72 h incubation): 71.5 µM; IC50 ([6]; MTT, 72 h incubation): > 100 µM; IC50 ([7]; read-out: IC50 Lung A549, MTT): > 100 µM; IC50 [8, 11]: > 100 µM; IC50 (COX-1; [12]): 42.7 ± 2.5 µM; IC50 (Recombinant human COX-2; [13]): 25.6 ± 1 µM
COc1cc(-c2nc3cccnc3n2-c2ccc(Cl)cc2)cc(OC)c1OC [Compound 3g, 3-(4-Chlorophenyl)-2-(3,4,5-trimethoxyphenyl)-3H-imidazo[4,5-b]pyridine] | 56 | > 100 | 69.3 | > 100 | 83.5 | 47 | 55 | > 100 | > 100 | > 100 | 64.4 | 19.1 ± 0.3 | 22.4 ± 2.5 | 1.17 | – | – | – | – | – | – | –
FC(F)(F)c1cccc(-c2nc3cccnc3n2-c2ccc(Cl)cc2)c1 [Compound 3f, 3-(4-Chlorophenyl)-2-(3-(trifluoromethyl)phenyl)-3H-imidazo[4,5-b]pyridine] | 49.9 | > 100 | > 100 | > 100 | > 100 | 43 | 53.5 | > 100 | > 100 | > 100 | > 100 | 21.8 ± 1.1 | 9.2 ± 0.02 | 0.42 | – | – | – | – | – | – | selectivity for COX-2 over COX-1 (Recombinant human COX-2; from IC50 values against COX-2 and COX-1): 2 fold
Fc1ccc(-n2c(-c3cccc(C(F)(F)F)c3)nc3cccnc32)cc1 [Compound 3c, 3-(4-Fluorophenyl)-2-(3-(trifluoromethyl)phenyl)-3H-imidazo[4,5-b]pyridine] | 44 | > 100 | > 100 | > 100 | > 100 | 42 | 52.5 | > 100 | > 100 | > 100 | > 100 | 36 ± 1.4 | 15.1 ± 0.9 | 0.42 | – | – | – | – | – | – | –
COc1cccc(-c2nc3cccnc3n2-c2ccc(F)cc2)c1 [Compound 3b, 3-(4-Fluorophenyl)-2-(3-methoxyphenyl)-3H-imidazo[4,5-b]pyridine] | 69 | > 100 | 66.5 | > 100 | > 100 | 46 | 67 | > 100 | > 100 | > 100 | 75 | 15 ± 0.13 | – | – | – | – | – | – | – | – | –
